In ChEMBL document CHEMBL4138242, “Synthesis and antibacterial evaluation of novel cationic chalcone derivatives possessing broad spectrum antibacterial activity” (Eur J Med Chem, 2018):
The source made the active and inactive calls.

Legend:
Staphylococcus aureus [1] = test: Antibacterial activity against Staphylococcus aureus ATCC 29213 after 16 to 20 hrs by broth microdilution method; assay type: functional
Method in brief: (§1)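 Broth microdilution per CLSI. Bacteria grown 4-6 h (about 10⁸ CFU/mL), then diluted to about 10⁶ CFU/mL. Medium: Mueller-Hinton broth, except Luria-Bertani broth for E. coli. Compounds in sterile water, twofold series 256-0.5 µg/mL, mixed 1:1 with inoculum, 37 °C for 16-20 h. MIC is the lowest concentration without visible growth. Duplicate wells; experiment repeated at least twice.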

Enterococcus faecalis = test: Antibacterial activity against Enterococcus faecalis ATCC 29212 after 16 to 20 hrs by broth microdilution method; assay type: functional; method in brief: as §1
Escherichia coli [2] = test: Antibacterial activity against Escherichia coli ATCC 25922 after 16 to 20 hrs by broth microdilution method; assay type: functional; method in brief: as §1
Salmonella enterica = test: Antibacterial activity against Salmonella enterica ATCC 13076 after 16 to 20 hrs by broth microdilution method; assay type: functional; method in brief: as §1
[3] = Hemolytic activity in sheep RBC after 1 hr; assay type: ADME, cell-based, Ovis aries, Erythrocyte; conditions: sheep red blood cells (erythrocytes)
Method in brief: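 Sheep red blood cells (150 µL suspension) mixed with 50 µL of compound dilutions (5120-10 µg/mL), 1 h at 37 °C, then centrifuged. Supernatant read at 540 nm. Percent hemolysis calculated relative to RBC-only control (0%) and 0.1% Triton X-100 (100%).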

Staphylococcus aureus [4] = test: Antibacterial activity against methicillin-resistant Staphylococcus aureus clinical isolate 1105183 cono7 after 16 to 20 hrs by broth microdilution method; assay type: functional
Method in brief: (§2)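 CLSI broth microdilution in Mueller-Hinton broth. A 4-6 h culture was diluted to about 10⁶ CFU/mL and mixed 1:1 with compound dilutions prepared at 256 to 0.5 µg/mL from aqueous stocks. Plates were incubated at 37 °C for 16-20 h and read visually for MIC. Each concentration was run in duplicate, and the experiment was repeated at least twice. Vancomycin and meropenem were comparators.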

Staphylococcus aureus [5] = test: Antibacterial activity against methicillin-resistant Staphylococcus aureus clinical isolate 20130911034sau after 16 to 20 hrs by broth microdilution method; assay type: functional; method in brief: as §2
Staphylococcus aureus [6] = test: Antibacterial activity against methicillin-resistant Staphylococcus aureus clinical isolate 0831010 after 16 to 20 hrs by broth microdilution method; assay type: functional; method in brief: as §2
Staphylococcus aureus [7] = test: Antibacterial activity against methicillin-resistant Staphylococcus aureus clinical isolate 1104060 after 16 to 20 hrs by broth microdilution method; assay type: functional; method in brief: as §2
Staphylococcus aureus [8] = test: Antibacterial activity against methicillin-resistant Staphylococcus aureus clinical isolate 20131012632sau after 16 to 20 hrs by broth microdilution method; assay type: functional; method in brief: as §2
Staphylococcus aureus [9] = test: Antibacterial activity against methicillin-resistant Staphylococcus aureus clinical isolate 1207007 after 16 to 20 hrs by broth microdilution method; assay type: functional; method in brief: as §2
Staphylococcus aureus [10] = test: Antibacterial activity against methicillin-resistant Staphylococcus aureus clinical isolate 1-may after 16 to 20 hrs by broth microdilution method; assay type: functional; method in brief: as §2
Staphylococcus aureus [11] = test: Antibacterial activity against methicillin-resistant Staphylococcus aureus clinical isolate 0906202 after 16 to 20 hrs by broth microdilution method; assay type: functional; method in brief: as §2
Staphylococcus aureus [12] = test: Antibacterial activity against methicillin-resistant Staphylococcus aureus clinical isolate 1208143 after 16 to 20 hrs by broth microdilution method; assay type: functional; method in brief: as §2
Klebsiella pneumoniae [13] = test: Antibacterial activity against drug-resistant carbapenemase producing Klebsiella pneumoniae clinical isolate KP-14-8 after 16 to 20 hrs by broth microdilution method; assay type: functional; method in brief: as §2
Klebsiella pneumoniae [14] = test: Antibacterial activity against drug-resistant carbapenemase producing Klebsiella pneumoniae clinical isolate KP-13-45 after 16 to 20 hrs by broth microdilution method; assay type: functional; method in brief: as §2
Klebsiella pneumoniae [15] = test: Antibacterial activity against drug-resistant carbapenemase producing Klebsiella pneumoniae clinical isolate KP-14-3 after 16 to 20 hrs by broth microdilution method; assay type: functional; method in brief: as §2
Klebsiella pneumoniae [16] = test: Antibacterial activity against drug-resistant carbapenemase producing Klebsiella pneumoniae clinical isolate KP-14-1 after 16 to 20 hrs by broth microdilution method; assay type: functional; method in brief: as §2
Klebsiella pneumoniae [17] = test: Antibacterial activity against drug-resistant carbapenemase producing Klebsiella pneumoniae clinical isolate KP-14-4 after 16 to 20 hrs by broth microdilution method; assay type: functional; method in brief: as §2
Klebsiella pneumoniae [18] = test: Antibacterial activity against drug-resistant carbapenemase producing Klebsiella pneumoniae clinical isolate KP-13-54 after 16 to 20 hrs by broth microdilution method; assay type: functional; method in brief: as §2
Klebsiella pneumoniae [19] = test: Antibacterial activity against drug-resistant carbapenemase producing Klebsiella pneumoniae clinical isolate KP-14-2 after 16 to 20 hrs by broth microdilution method; assay type: functional; method in brief: as §2
Klebsiella pneumoniae [20] = test: Antibacterial activity against drug-resistant carbapenemase producing Klebsiella pneumoniae clinical isolate EC-13-23 after 16 to 20 hrs by broth microdilution method; assay type: functional; method in brief: as §2
Klebsiella pneumoniae [21] = test: Antibacterial activity against drug-resistant carbapenemase producing Klebsiella pneumoniae clinical isolate KP-14-5 after 16 to 20 hrs by broth microdilution method; assay type: functional; method in brief: as §2
Klebsiella pneumoniae [22] = test: Antibacterial activity against drug-resistant carbapenemase producing Klebsiella pneumoniae clinical isolate KP-13-55 after 16 to 20 hrs by broth microdilution method; assay type: functional; method in brief: as §2
Klebsiella pneumoniae [23] = test: Antibacterial activity against drug-resistant carbapenemase producing Klebsiella pneumoniae clinical isolate KP-14-45 after 16 to 20 hrs by broth microdilution method; assay type: functional; method in brief: as §2
Klebsiella pneumoniae [24] = test: Antibacterial activity against drug-resistant carbapenemase producing Klebsiella pneumoniae clinical isolate KP-14-18 after 16 to 20 hrs by broth microdilution method; assay type: functional; method in brief: as §2
Escherichia coli [25] = test: Antibacterial activity against drug-resistant NDM1 producing Escherichia coli clinical isolate EC-13-49 after 16 to 20 hrs by broth microdilution method; assay type: functional; method in brief: as §2
Escherichia coli [26] = test: Antibacterial activity against drug-resistant NDM1 producing Escherichia coli clinical isolate Ecl-14-58 after 16 to 20 hrs by broth microdilution method; assay type: functional; method in brief: as §2
Escherichia coli [27] = test: Antibacterial activity against drug-resistant NDM1 producing Escherichia coli clinical isolate KP-13-58 after 16 to 20 hrs by broth microdilution method; assay type: functional; method in brief: as §2
Escherichia coli [28] = test: Antibacterial activity against drug-resistant NDM1 producing Escherichia coli clinical isolate Ecl-13-62 after 16 to 20 hrs by broth microdilution method; assay type: functional; method in brief: as §2
Escherichia coli [29] = test: Antibacterial activity against drug-resistant NDM1 producing Escherichia coli clinical isolate EC-14-54 after 16 to 20 hrs by broth microdilution method; assay type: functional; method in brief: as §2
Escherichia coli [30] = test: Antibacterial activity against drug-resistant NDM1 producing Escherichia coli clinical isolate Ecl-14-59 after 16 to 20 hrs by broth microdilution method; assay type: functional; method in brief: as §2
Escherichia coli [31] = test: Antibacterial activity against drug-resistant NDM1 producing Escherichia coli clinical isolate EA-14-61 after 16 to 20 hrs by broth microdilution method; assay type: functional; method in brief: as §2
Escherichia coli [32] = test: Antibacterial activity against drug-resistant NDM1 producing Escherichia coli clinical isolate Ecl-14-56 after 16 to 20 hrs by broth microdilution method; assay type: functional; method in brief: as §2
Escherichia coli [33] = test: Antibacterial activity against drug-resistant NDM1 producing Escherichia coli clinical isolate 1460 after 16 to 20 hrs by broth microdilution method; assay type: functional; method in brief: as §2
Escherichia coli [34] = test: Antibacterial activity against drug-resistant NDM1 producing Escherichia coli clinical isolate SM-15-84 after 16 to 20 hrs by broth microdilution method; assay type: functional; method in brief: as §2
Escherichia coli [35] = test: Antibacterial activity against drug-resistant NDM1 producing Escherichia coli clinical isolate CF-15-61 after 16 to 20 hrs by broth microdilution method; assay type: functional; method in brief: as §2
Escherichia coli [36] = test: Antibacterial activity against drug-resistant NDM1 producing Escherichia coli clinical isolate CF-13-61 after 16 to 20 hrs by broth microdilution method; assay type: functional; method in brief: as §2
Staphylococcus aureus [37] = test: Induction of cytoplasmic membrane depolarization in Staphylococcus aureus ATCC 29213 at 10 to 20 ug/ml measured every 2 mins for 12 mins by DiSC35 dye-based fluorescence assay; assay type: functional, organism-based
Method in brief: (§3)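 Mid-log cells (~10⁸ CFU/mL) were suspended in PBS (S. aureus) or HEPES/glucose/KCl with EDTA (E. coli). They were preloaded with DiSC3(5) for 30 min (S. aureus) or 40 min (E. coli), and baseline fluorescence was read for 8 min. Compound was added to 20 µg/mL final, and fluorescence (ex 622/em 670 nm) was read every 2 min for 12 min. Water served as control.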

Escherichia coli [38] = test: Induction of cytoplasmic membrane depolarization in Escherichia coli ATCC 25922 at 10 to 20 ug/ml measured every 2 mins for 12 mins by DiSC35 dye-based fluorescence assay; assay type: functional, organism-based; method in brief: as §3
Staphylococcus aureus [39] = test: Induction of inner membrane permeabilization in Staphylococcus aureus ATCC 29213 at 10 to 20 ug/ml measured every 2 mins for 12 mins by propidium iodide staining-based fluorescence assay; assay type: functional, organism-based
Method in brief: (§4)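 Mid-log cells (~10⁸ CFU/mL) were suspended in PBS (S. aureus) or HEPES/glucose/KCl (E. coli). They were preincubated with propidium iodide for 30 min (S. aureus) or 40 min (E. coli), and baseline fluorescence was read for 8 min. Compound was added to 20 µg/mL final, and fluorescence (ex 535/em 617 nm) was read every 2 min for 12 min.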

Escherichia coli [40] = test: Induction of inner membrane permeabilization in Escherichia coli ATCC 25922 at 10 to 20 ug/ml measured every 2 mins for 12 mins by propidium iodide staining-based fluorescence assay; assay type: functional, organism-based; method in brief: as §4

CCCCCCCC[N+](C)(C)CC(=O)Nc1ccc(C(=O)/C=C/c2ccccc2C(F)(F)F)cc1.[Cl-]
active: Activity (Staphylococcus aureus [37]) | Activity (Escherichia coli [38]) | Activity (Staphylococcus aureus [39]) | Activity (Escherichia coli [40])
> 128 µg/mL: MIC (Klebsiella pneumoniae [16]) | MIC (Klebsiella pneumoniae [19])
1 µg/mL: MIC (Staphylococcus aureus [4]) | MIC (Staphylococcus aureus [11]) | MIC (Staphylococcus aureus [12]) | MIC (Escherichia coli [27])
0.5 µg/mL: MIC (Staphylococcus aureus [5]) | MIC (Staphylococcus aureus [6]) | MIC (Staphylococcus aureus [10])
16 µg/mL: MIC (Salmonella enterica) | MIC (Staphylococcus aureus [7]) | MIC (Klebsiella pneumoniae [22]) | MIC (Klebsiella pneumoniae [24]) | MIC (Escherichia coli [29])
128 µg/mL: MIC (Escherichia coli [34])
136 µg/mL: HC50 at 1 h [3]
2 µg/mL: MIC (Staphylococcus aureus [1]) | MIC (Staphylococcus aureus [9])
8 µg/mL: MIC (Escherichia coli [2]) | MIC (Klebsiella pneumoniae [13]) | MIC (Klebsiella pneumoniae [14]) | MIC (Klebsiella pneumoniae [15]) | MIC (Klebsiella pneumoniae [17]) | MIC (Klebsiella pneumoniae [21]) | MIC (Klebsiella pneumoniae [23]) | MIC (Escherichia coli [25]) | MIC (Escherichia coli [26]) | MIC (Escherichia coli [28]) | MIC (Escherichia coli [30]) | MIC (Escherichia coli [31]) | MIC (Escherichia coli [33])
4 µg/mL: MIC (Enterococcus faecalis) | MIC (Staphylococcus aureus [8]) | MIC (Klebsiella pneumoniae [18]) | MIC (Klebsiella pneumoniae [20]) | MIC (Escherichia coli [32]) | MIC (Escherichia coli [35]) | MIC (Escherichia coli [36])

CCCCCCCC[N+](C)(C)CC(=O)Nc1ccc(C(=O)/C=C/c2ccc(F)cc2F)cc1.[Cl-]
54 µg/mL: HC50 at 1 h [3]
1 µg/mL: MIC (Staphylococcus aureus [4]) | MIC (Staphylococcus aureus [5]) | MIC (Staphylococcus aureus [10])
8 µg/mL: MIC (Staphylococcus aureus [7]) | MIC (Klebsiella pneumoniae [14]) | MIC (Klebsiella pneumoniae [15]) | MIC (Klebsiella pneumoniae [16]) | MIC (Klebsiella pneumoniae [20]) | MIC (Klebsiella pneumoniae [22]) | MIC (Klebsiella pneumoniae [23]) | MIC (Klebsiella pneumoniae [24]) | MIC (Escherichia coli [29])
2 µg/mL: MIC (Staphylococcus aureus [1]) | MIC (Enterococcus faecalis) | MIC (Staphylococcus aureus [12]) | MIC (Escherichia coli [27]) | MIC (Escherichia coli [36])
16 µg/mL: MIC (Klebsiella pneumoniae [19]) | MIC (Escherichia coli [34])
active: Activity (Staphylococcus aureus [37]) | Activity (Escherichia coli [38]) | Activity (Staphylococcus aureus [39]) | Activity (Escherichia coli [40])
0.5 µg/mL: MIC (Staphylococcus aureus [6]) | MIC (Staphylococcus aureus [9])
4 µg/mL: MIC (Escherichia coli [2]) | MIC (Salmonella enterica) | MIC (Staphylococcus aureus [8]) | MIC (Staphylococcus aureus [11]) | MIC (Klebsiella pneumoniae [13]) | MIC (Klebsiella pneumoniae [17]) | MIC (Klebsiella pneumoniae [18]) | MIC (Klebsiella pneumoniae [21]) | MIC (Escherichia coli [25]) | MIC (Escherichia coli [26]) | MIC (Escherichia coli [28]) | MIC (Escherichia coli [30]) | MIC (Escherichia coli [31]) | MIC (Escherichia coli [32]) | MIC (Escherichia coli [33]) | MIC (Escherichia coli [35])
